Assay results collected from several papers.
Target: Tyrosine-protein kinase Lck (LCK, Homo sapiens, UniProt P06239)

With `COc1ccnn2ncc(-c3ccnc(N(C)C)n3)c12` the remaining binding was 94% (binding; 1 µM).
`COc1ncc2cc3ccccc3nc2c1C#N` gave a remaining binding of 93% (binding; competition with immobilised ligand; 5 µM).
With `c1cnn2ncc(-c3ccnc(N4CCC45COC5)n3)c2c1` the remaining binding was 99% (binding; 1 µM).
The remaining binding of `O=C(NCC1CCOCC1)c1n[nH]cc1NC(=O)c1c(F)cccc1F` is reported as 100% (binding; competition with immobilised ligand; 1 µM).
For `CNCc1ccccc1-c1csc([C@H](C)Nc2nc(C)nc3cc(OC)c(OC)cc23)c1`, the remaining binding was 100% (cell-free assay; competition with immobilised ligand; 1 µM).
For `O=C(NCCCN1CCOCC1)c1ccc(Nc2nccc(-c3cc4ccccc4s3)n2)cc1`, the remaining binding was 76% (binding; competition with immobilised ligand; 1 µM).
The remaining binding of `CCCOc1ccc([C@H]2[C@H](C(=O)O)[C@@H](c3ccc4c(c3)OCO4)CN2CC(=O)Nc2c(CC)cccc2CC)cc1` is reported as 100% (cell-free assay; competition with immobilised ligand; 1 µM).
For `O=C(c1ccc(Nc2nccc(-c3cc4ccccc4s3)n2)cc1)N1CCC(N2CCCC2)CC1`, the remaining binding was 34% (binding; competition with immobilised ligand; 1 µM).
For `FC(F)(F)Oc1cccc(-c2cnc3ccc(-c4ccncc4)nn23)c1`, the remaining binding was 35% (cell-free assay; competition with immobilised ligand; 5 µM).
With `C[C@@H]1CCN(c2nccc(-c3cnn4ncccc34)n2)C1` the remaining binding was 93% (binding; 1 µM).
`COc1cnc(Nc2cccc(S(N)(=O)=O)c2)nc1N1CCN(c2ccccc2)C(=O)C1` has a remaining binding of 100% (binding; competition with immobilised ligand; 1 µM).
The remaining binding of `Cc1cnc(Nc2ccc(C(=O)N3CCC(N4CCCC4)CC3)cc2)nc1-c1cc2ccccc2s1` is reported as 2.7% (binding; competition with immobilised ligand; 1 µM).
With `COc1ccc2c(c1)O[C@@H](c1ccc(OC)c(OC)c1)C[C@H]2NC(=O)C1(c2ccc3c(c2)OC(F)(F)O3)CC1` the remaining binding was 100% (cell-free assay; competition with immobilised ligand; 1 µM).
With `C=CC(=O)N1CCC(C(=O)NCC(=O)N2CCN(c3nc(-c4cnc(N)nc4C(F)F)nc(N4CCOCC4)n3)CC2)CC1` the remaining binding was 90% (binding; competition with immobilised ligand; 1 µM).
`CC1=C(C#N)[C@@H](c2ccc3[nH]nc(C)c3c2)C(C#N)=C(c2ccc(Cl)cc2)N1` has a remaining binding of 100% (cell-free assay; competition with immobilised ligand; 1 µM).
With `c1cncc(-c2cccc(Nc3nccc(NC4CCCCC4)n3)c2)c1` the remaining binding was 6.6% (binding; competition with immobilised ligand; 10 µM).
